From ChEMBL document CHEMBL1158458, “Virtual screening approach for the identification of new Rac1 inhibitors” (J Med Chem, 2009)
Calls of active or inactive are those of the source. The rule behind the calls is not given here.

How the values were obtained:
[1] = molecular target: Cell division control protein 42 homolog (Homo sapiens) (UniProt P60953); test: Inhibition of Cdc42
[2] = molecular target: Ras-related C3 botulinum toxin substrate 1 (Mus musculus) (UniProt P63001); test: Inhibition of PDGF-BB-stimulated Rac1-mediated cellular events in mouse 3T3 cells assessed as induction of membrane lamillipodia at 25 uM after 48 hrs by fluorescent microscopy; type: cell-based; settings: NIH3T3
Summary of the method: (§1)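 Serum-starved 3T3 cells were treated with compound at 25 μM and stimulated with PDGF-BB. Lamellipodia and membrane ruffle formation at the cell edges were then scored, together with cytoskeletal rearrangement.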

[3] = molecular target: Cell division control protein 42 homolog (Homo sapiens) (UniProt P60953); test: Inhibition of PDGF-BB-stimulated Cdc42 activity in human aortic smooth muscle cells assessed as reduction in ratio of Cdc42GTP/Cdc42 levels at 25 uM after 4 hrs by pull-down assay
Summary of the method: (§2)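 Cultured human aortic SMCs exposed to compound at 25 μM for 4 h, then stimulated with PDGF-BB (final 10 ng/mL) for 2 min. Active GTPase (Cdc42-GTP for line 2, RhoA-GTP for line 3) isolated by pull-down and expressed as the GTP-bound/total protein ratio. The Rac1 pull-down was run under the same conditions.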

[4] = molecular target: Ras-related C3 botulinum toxin substrate 1 (Mus musculus) (UniProt P63001); test: Inhibition of PDGF-BB-stimulated Rac1-mediated cellular events in mouse 3T3 cells assessed as induction of membrane ruffling formation at 25 uM after 48 hrs by fluorescent microscopy; type: cell-based; settings: NIH3T3; summary of the method: as §1
[5] = molecular target: Transforming protein RhoA (Homo sapiens) (UniProt P61586); test: Inhibition of PDGF-BB-stimulated RhoA activity in human aortic smooth muscle cells assessed as reduction in ratio of RhoAGTP/RhoA levels at 25 uM after 4 hrs by pull-down assay; summary of the method: as §2
[6] = molecular target: Ras-related C3 botulinum toxin substrate 1 (Homo sapiens, UniProt P63000); test: Inhibition of PDGF-BB-stimulated Rac1 activity in human aortic smooth muscle cells assessed as reduction of Rac1GTP level after 4 hrs by G-LISA

Transforming protein RhoA (Homo sapiens), sequence (P61586 whole entry): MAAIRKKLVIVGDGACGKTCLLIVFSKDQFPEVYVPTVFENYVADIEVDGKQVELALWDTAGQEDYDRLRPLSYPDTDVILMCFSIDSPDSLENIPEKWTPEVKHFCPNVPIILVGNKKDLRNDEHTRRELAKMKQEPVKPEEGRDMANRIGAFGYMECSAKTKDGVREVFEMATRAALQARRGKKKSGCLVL
Cell division control protein 42 homolog (Homo sapiens), sequence (P60953 whole entry, looked up): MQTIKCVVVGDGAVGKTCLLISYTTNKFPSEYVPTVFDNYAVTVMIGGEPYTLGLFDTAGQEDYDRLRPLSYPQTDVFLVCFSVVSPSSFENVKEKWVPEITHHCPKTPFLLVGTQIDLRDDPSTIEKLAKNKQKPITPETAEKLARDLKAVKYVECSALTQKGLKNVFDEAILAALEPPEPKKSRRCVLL

Row | SMILES | Activity [1] | Activity [2] | Percent reduction in Cdc42-GTP/total Cdc42 ratio [3] [%] | Activity [4] | Activity [5] | IC50 [6] [µM]
1 | COc1ccc(NC(=O)c2n[nH]c3ccccc23)cc1S(=O)(=O)N1CCCCC1 | Active | Active | < 25 | Active | inactive | –
2 | CC(OC(=O)c1ccc2ccccc2c1O)C(=O)Nc1ccc(N2CCOCC2)cc1 (stereo not given) | Active | – | < 25 | – | inactive | –
3 | COc1cc2c(C#N)c(N3CCN(c4ccccc4OC)CC3)nc(N)c2c(N)n1 | Active | – | < 25 | – | inactive | 46.1
4 | O=C(CNc1ccc(F)c([N+](=O)[O-])c1)Nc1ccc(N2CCOCC2)cc1 | Active | – | < 25 | – | inactive | –
